Tested on: Mus musculus
Experiment: Antagonism of apomorphine induced climbing was determined in female swiss -Wbster mice after (ip) administration of 20 mg/kg
Assay type: functional
Method in brief: (§1)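 Female Swiss-Webster mice (about 20 g) were fasted about 24 h, then given test compound or vehicle ip or po (N = 20 per group). Vehicle was 0.5% w/w hydroxypropylmethylcellulose with 0.1% w/w Tween 80 in water. After 30 min, mice received apomorphine HCl 1.25 mg/kg sc. At 13 min, each mouse was watched for 1 min; score was mean of highest and lowest rung of 27. Groups were compared with vehicle by Student's t-test.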

| Compound | Activity |
| --- | --- |
| OCCOCCN1CCN(C2=Nc3ccccc3Sc3ccccc32)CC1 [QUETIAPINE] | 15 |

Tested on: Mus musculus
Experiment: Antagonism of apomorphine induced climbing was determined in female swiss -Wbster mice after (ip) administration of 80 mg/kg
Assay type: functional
Method in brief: as §1

| Compound | Activity |
| --- | --- |
| OCCOCCN1CCN(C2=Nc3cc(O)ccc3Sc3ccccc32)CC1 | 24 |
| OCCOCCN1CCN(C2=Nc3ccccc3Oc3ccccc32)CC1 | 11 |
| OCCOCCN1CCN(C2=Nc3ccccc3Sc3ccccc32)CC1 [QUETIAPINE] | 0 |
| OCCOCCN1CCN(C2=Nc3cccc(F)c3Sc3ccccc32)CC1 | 22 |

Tested on: Mus musculus
Experiment: Antagonism of apomorphine induced climbing was determined in female swiss -Webster mice after (ip) administration of 80 mg/kg
Assay type: functional
Method in brief: as §1

| Compound | Activity |
| --- | --- |
| c1ccc2c(c1)N=C(N1CCN(CC3CCCO3)CC1)c1ccccc1S2 (stereo not drawn) | 1 |
| OCCOCCOCCN1CCN(C2=Nc3ccccc3Sc3ccccc32)CC1 | <3 |

Tested on: Mus musculus
Experiment: Antagonism of apomorphine induced climbing was determined in female swiss -Webster mice after (ip) administration of 20 mg/kg
Assay type: functional
Method in brief: as §1

| Compound | Activity |
| --- | --- |
| c1ccc2c(c1)N=C(N1CCN(CC3CCCO3)CC1)c1ccccc1S2 (stereo not drawn) | 2 |
| OCCOCCOCCN1CCN(C2=Nc3ccccc3Sc3ccccc32)CC1 | 20 |

Tested on: not listed separately
Experiment: Number of animals showing dyskinesias was determined in haloperidol sensitized 2 cebus monkeys after (po) administration of 40 mg/kg
Assay type: functional
Method in brief: (§2)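 Adult female and male Cebus monkeys sensitized with oral haloperidol 1 mg/kg once per week until dyskinetic reactions occurred. Test drug given orally (2 mL/kg) in 0.5% w/w hydroxypropylmethylcellulose with 0.1% w/w Tween 80 in distilled water, at least 2 weeks between treatments. Two observers watched continuously for 6-7 h, recording reaction type and severity every 30 min. Score is monkeys with dyskinesias/monkeys tested.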

| Compound | No of monkeys |
| --- | --- |
| c1ccc2c(c1)N=C(N1CCN(CC3CCCO3)CC1)c1ccccc1S2 (stereo not drawn) | 2 |

Tested on: Mus musculus
Experiment: Antagonism of apomorphine induced climbing was determined in female swiss -Wbster mice after (ip) administration of 40 mg/kg
Assay type: functional
Method in brief: as §1

| Compound | Activity |
| --- | --- |
| OCCOCCN1CCN(C2=Nc3ccccc3Oc3ccccc32)CC1 | 17 |
| OCCOCCN1CCN(C2=Nc3ccccc3Sc3ccccc32)CC1 [QUETIAPINE] | 2 |

Tested on: Mus musculus
Experiment: Antagonism of apomorphine induced swimming was determined in female swiss -Wbster mice after (po) administration of 20 mg/kg
Assay type: functional

| Compound | Activity |
| --- | --- |
| OCCOCCN1CCN(C2=Nc3ccccc3Sc3ccccc32)CC1 [QUETIAPINE] | 3 |

Target: D(2) dopamine receptor (Rattus norvegicus) (UniProt P61169)
Sequence (P61169 whole entry): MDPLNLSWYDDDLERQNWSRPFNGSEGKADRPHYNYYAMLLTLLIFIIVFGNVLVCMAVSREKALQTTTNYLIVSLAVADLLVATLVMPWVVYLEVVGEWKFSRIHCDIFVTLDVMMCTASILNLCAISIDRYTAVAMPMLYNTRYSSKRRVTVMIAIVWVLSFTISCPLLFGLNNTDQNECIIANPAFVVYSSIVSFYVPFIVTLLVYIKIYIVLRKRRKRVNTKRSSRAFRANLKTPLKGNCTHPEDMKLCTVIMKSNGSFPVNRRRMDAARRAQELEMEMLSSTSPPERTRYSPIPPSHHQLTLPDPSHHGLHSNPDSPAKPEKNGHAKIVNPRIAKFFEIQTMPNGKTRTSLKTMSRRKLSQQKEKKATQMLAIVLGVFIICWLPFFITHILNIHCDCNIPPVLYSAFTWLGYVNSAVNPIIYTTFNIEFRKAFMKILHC
Experiment: Binding affinity at dopamine receptor D2 from rat by spiropiperidone displacement.
Method in brief: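 D2 receptor binding was read as % displacement of spiropiperidone, with test compound at 1000 nM unless stated otherwise. IC50 values used at least five concentrations per compound in triplicate. Each value is the mean of two replicate experiments differing by 5% or less.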

| % displacement of spiropiperidone [%] | Compound |
| --- | --- |
| 24 | OCCOCCN1CCN(C2=Nc3cc(O)ccc3Sc3ccccc32)CC1 |
| 16 | OCCOCCN1CCN(C2=Nc3ccccc3Oc3ccccc32)CC1 |
| 0 | OCCOCCN1CCN(C2=Nc3cccc(F)c3Sc3ccccc32)CC1 |

Tested on: Mus musculus
Experiment: Antagonism of apomorphine induced swimming was determined in female swiss -Wbster mice after (po) administration of 80 mg/kg
Assay type: functional

| Compound | Activity |
| --- | --- |
| OCCOCCN1CCN(C2=Nc3ccccc3Sc3ccccc32)CC1 [QUETIAPINE] | 18 |

Tested on: not listed separately
Experiment: Number of animals showing dyskinesias was determined in haloperidol sensitized 13 cebus monkeys after (po) administration of 20 mg/kg
Assay type: functional
Method in brief: (§3)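 Adult male and female Cebus monkeys sensitized with haloperidol 1 mg/kg po weekly until dyskinetic reactions appeared. Drug given orally (2 mL/kg) in 0.5% w/w hydroxypropylmethylcellulose with 0.1% w/w Tween 80, at least 2 weeks between treatments. Two observers watched continuously for 6–7 h, logging reaction type and severity every 30 min. Score is the number of monkeys with dyskinesias over the number tested.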

| Compound | No of monkeys |
| --- | --- |
| OCCOCCN1CCN(C2=Nc3ccccc3Sc3ccccc32)CC1 [QUETIAPINE] | 2 |

Tested on: Mus musculus
Experiment: Antagonism of apomorphine induced swimming was determined in female swiss -Wbster mice after (ip) administration of 80 mg/kg
Assay type: functional

| Compound | Activity |
| --- | --- |
| OCCOCCN1CCN(C2=Nc3cc(O)ccc3Sc3ccccc32)CC1 | 0 |
| OCCOCCN1CCN(C2=Nc3ccccc3Oc3ccccc32)CC1 | 8 |
| OCCOCCN1CCN(C2=Nc3cccc(F)c3Sc3ccccc32)CC1 | 0 |

Tested on: not listed separately
Experiment: Number of animals showing dyskinesias was determined in haloperidol sensitized 4 cebus monkeys after (po) administration of 40 mg/kg
Assay type: functional
Method in brief: as §2

| Compound | No of monkeys |
| --- | --- |
| OCCOCCN1CCN(C2=Nc3ccccc3Sc3ccccc32)CC1 [QUETIAPINE] | 0 |

Tested on: Mus musculus
Experiment: Antagonism of apomorphine induced climbing was determined in female swiss -Wbster mice after (po) administration of 40 mg/kg
Assay type: functional
Method in brief: as §1

| Compound | Activity |
| --- | --- |
| OCCOCCN1CCN(C2=Nc3ccccc3Sc3ccccc32)CC1 [QUETIAPINE] | 14 |

Tested on: Mus musculus
Experiment: Antagonism of apomorphine induced swimming was determined in female swiss -Webster mice after (ip) administration of 5 mg/kg
Assay type: functional

| Compound | Activity |
| --- | --- |
| c1ccc2c(c1)N=C(N1CCN(CC3CCCO3)CC1)c1ccccc1S2 (stereo not drawn) | 1 |

Tested on: Mus musculus
Experiment: Antagonism of apomorphine induced climbing was determined in female swiss -Webster mice after (ip) administration of 5 mg/kg
Assay type: functional
Method in brief: as §1

| Compound | Activity |
| --- | --- |
| c1ccc2c(c1)N=C(N1CCN(CC3CCCO3)CC1)c1ccccc1S2 (stereo not drawn) | 21 |

Tested on: Mus musculus
Experiment: Antagonism of apomorphine induced swimming was determined in female swiss -Webster mice after (ip) administration of 20 mg/kg
Assay type: functional

| Compound | Activity |
| --- | --- |
| c1ccc2c(c1)N=C(N1CCN(CC3CCCO3)CC1)c1ccccc1S2 (stereo not drawn) | 16 |
| OCCOCCOCCN1CCN(C2=Nc3ccccc3Sc3ccccc32)CC1 | 2 |

Tested on: Mus musculus
Experiment: Antagonism of apomorphine induced climbing was determined in female swiss -Webster mice after (ip) administration of 40 mg/kg
Assay type: functional
Method in brief: as §1

| Compound | Activity |
| --- | --- |
| c1ccc2c(c1)N=C(N1CCN(CC3CCCO3)CC1)c1ccccc1S2 (stereo not drawn) | 7 |
| OCCOCCOCCN1CCN(C2=Nc3ccccc3Sc3ccccc32)CC1 | 14 |

Tested on: Mus musculus
Experiment: Antagonism of apomorphine induced swimming was determined in female swiss -Wbster mice after (ip) administration of 40 mg/kg
Assay type: functional

| Compound | Activity |
| --- | --- |
| OCCOCCN1CCN(C2=Nc3ccccc3Oc3ccccc32)CC1 | 1 |

Tested on: Mus musculus
Experiment: Antagonism of apomorphine induced climbing was determined in female swiss -Webster mice after (ip) administration of 10 mg/kg
Assay type: functional
Method in brief: as §1

| Compound | Activity |
| --- | --- |
| c1ccc2c(c1)N=C(N1CCN(CC3CCCO3)CC1)c1ccccc1S2 (stereo not drawn) | 9 |

Tested on: Mus musculus
Experiment: Antagonism of apomorphine induced swimming was determined in female swiss -Webster mice after (ip) administration of 10 mg/kg
Assay type: functional

| Compound | Activity |
| --- | --- |
| c1ccc2c(c1)N=C(N1CCN(CC3CCCO3)CC1)c1ccccc1S2 (stereo not drawn) | 7 |

Tested on: Mus musculus
Experiment: Antagonism of apomorphine induced swimming was determined in female swiss -Webster mice after (ip) administration of 80 mg/kg
Assay type: functional

| Compound | Activity |
| --- | --- |
| c1ccc2c(c1)N=C(N1CCN(CC3CCCO3)CC1)c1ccccc1S2 (stereo not drawn) | 37 |
| OCCOCCOCCN1CCN(C2=Nc3ccccc3Sc3ccccc32)CC1 | <12 |

Tested on: Mus musculus
Experiment: Antagonism of apomorphine induced swimming was determined in female swiss -Wbster mice after (po) administration of 10 mg/kg
Assay type: functional

| Compound | Activity |
| --- | --- |
| OCCOCCN1CCN(C2=Nc3ccccc3Sc3ccccc32)CC1 [QUETIAPINE] | 3 |

Tested on: Mus musculus
Experiment: Antagonism of apomorphine induced swimming was determined in female swiss -Wbster mice after (po) administration of 40 mg/kg
Assay type: functional

| Compound | Activity |
| --- | --- |
| OCCOCCN1CCN(C2=Nc3ccccc3Sc3ccccc32)CC1 [QUETIAPINE] | 11 |

Tested on: Mus musculus
Experiment: Antagonism of apomorphine induced swimming was determined in female swiss -Webster mice after (ip) administration of 40 mg/kg
Assay type: functional

| Compound | Activity |
| --- | --- |
| c1ccc2c(c1)N=C(N1CCN(CC3CCCO3)CC1)c1ccccc1S2 (stereo not drawn) | 26 |
| OCCOCCOCCN1CCN(C2=Nc3ccccc3Sc3ccccc32)CC1 | <3 |

Tested on: Mus musculus
Experiment: Antagonism of apomorphine induced climbing was determined in female swiss -Wbster mice after (po) administration of 20 mg/kg
Assay type: functional
Method in brief: as §1

| Compound | Activity |
| --- | --- |
| OCCOCCN1CCN(C2=Nc3ccccc3Sc3ccccc32)CC1 [QUETIAPINE] | 18 |

Target: D(2) dopamine receptor (Rattus norvegicus, UniProt P61169)
Sequence (P61169 whole entry): as above
Experiment: Inhibition of spiropiperidone binding at dopamine receptor D2 of rat.

| IC50 [nM] | Compound |
| --- | --- |
| 417 | c1ccc2c(c1)N=C(N1CCN(CC3CCCO3)CC1)c1ccccc1S2 (stereo not drawn) |
| 1390 | OCCOCCOCCN1CCN(C2=Nc3ccccc3Sc3ccccc32)CC1 |

Tested on: not listed separately
Experiment: Number of animals showing dyskinesias was determined in haloperidol sensitized 13 cebus monkeys after (po) administration of 10 mg/kg
Assay type: functional
Method in brief: as §3

| Compound | No of monkeys |
| --- | --- |
| OCCOCCN1CCN(C2=Nc3ccccc3Sc3ccccc32)CC1 [QUETIAPINE] | 1 |

Tested on: Mus musculus
Experiment: Antagonism of apomorphine induced climbing was determined in female swiss -Wbster mice after (po) administration of 80 mg/kg
Assay type: functional
Method in brief: as §1

| Compound | Activity |
| --- | --- |
| OCCOCCN1CCN(C2=Nc3ccccc3Sc3ccccc32)CC1 [QUETIAPINE] | 8 |
